CSC inhib: cancer stem cell viability inhibitors, primary screen, luminescence | cancer stem cell-like cells viability | inhibition, % at 7.5 µM | actives 1.1% (n = 300,000) | AID 2717, 2010; in the data active = inhibition above about 75%; inconclusive = no clear call, values can overlap the other calls; tested in HMLE shEcad cells
Calb FLC: C. albicans growth inhibition with fluconazole, primary screen, CaCi-2 strain, Alamar Blue fluorescence | C. albicans CaCi-2 (fluconazole-resistant clinical isolate) + fluconazole, 48 h | growth inhibition, % (concentration not given with the values) | actives 0.57% (n = 300,000);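 active = growth inhibition above about 58% in most replicates, limit read from the data, passing the limit was not always enough; inconclusive = exactly half the replicates above a set limit; inactive = most replicates below a set limit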;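 note: all wells also contain fluconazole at 8 µg/ml as a sub-toxic cotreatment; 0% = median of DMSO wells and 100% = median of geldanamycin control wells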
SKKanGAS inh: S. pyogenes SKKanGAS growth inhibitors in kanamycin, primary screen, streptokinase expression inhibitor project, SKKanGAS strain, BacTiter-Glo luminescence. 6 h. inhibition, % at 7.5 µM. actives 1.3% (n = 300,000);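 active = mean replicate score, as percent of positive control median, at least 50; inconclusive = mean below 50 but one replicate at or above 50; inactive = mean and every replicate below 50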;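 note: strain carries kanamycin resistance gene driven by streptokinase promoter and grows in 40 µg/ml kanamycin; loss of luminescence reflects streptokinase promoter inhibition or plain growth inhibition; 0% = median of DMSO wells and 100% = positive control at its reference dose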
T cruzi inh: inhibitors of intracellular T. cruzi growth, primary screen, luminescence, NIH3T3 host cells. AID 1885, 2009. actives 1.4% (n = 300,000). inhibition, % (no concentration beside the values). T. cruzi beta-gal in NIH3T3, 90 h;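 active = mean inhibition across valid replicates above about 55%, limit read from the data; inconclusive = mean below that limit but half or more replicates reach it; inactive = mean below it, under half of replicates reach it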;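 note: signal also drops with host cell toxicity which is not excluded here; 0% = plate median of DMSO wells and 100% = zero luminescence signal; higher percent means less beta-gal luminescence so fewer parasites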
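Assay system: NIH/3T3 fibroblasts plus reporter T. cruzi. Amount: NIH/3T3 cells, 5,000 per well. Buffer or medium: DMEM, 2% fetal bovine serum. Doses: compound pinned at 50 nL/well, DMSO. Schedule: ≥90 h infection period, 3 h prior cell attachment. Signal: luminescent β-galactosidase signal after 60 min lysis. Read-out: parasite load inhibition, %.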
Mdm2-MdmX inh: inhibitors of human Mdm2-MdmX association, primary screen, cell-based, luminescence, split luciferase, SaOS-2, uHTS. Protein Mdm4 (Homo sapiens) + E3 ubiquitin-protein ligase Mdm2 (Homo sapiens), …. SaOS-2 split-luciferase Mdm2/MdmX complementation. inhibition, % at 8 µM. actives 3% (n = 330,000). AID 485346, 2010;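 active = inhibition of at least 50% at 8 µM in the primary screen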
Target sequence (O15151 whole entry, looked up): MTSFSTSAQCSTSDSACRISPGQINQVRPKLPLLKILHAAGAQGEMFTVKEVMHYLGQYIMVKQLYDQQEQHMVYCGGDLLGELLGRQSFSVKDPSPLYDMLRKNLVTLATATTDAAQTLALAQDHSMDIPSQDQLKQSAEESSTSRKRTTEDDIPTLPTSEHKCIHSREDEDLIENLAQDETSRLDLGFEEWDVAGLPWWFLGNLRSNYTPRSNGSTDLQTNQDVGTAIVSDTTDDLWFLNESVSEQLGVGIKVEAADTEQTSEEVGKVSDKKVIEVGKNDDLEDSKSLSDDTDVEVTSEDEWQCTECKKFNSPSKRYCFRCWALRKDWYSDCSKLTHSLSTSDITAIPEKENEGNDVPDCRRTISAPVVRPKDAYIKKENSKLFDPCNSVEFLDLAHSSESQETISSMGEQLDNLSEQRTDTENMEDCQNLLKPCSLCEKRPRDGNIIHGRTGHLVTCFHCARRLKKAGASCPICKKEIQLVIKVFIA
Target sequence (Q00987 whole entry, looked up): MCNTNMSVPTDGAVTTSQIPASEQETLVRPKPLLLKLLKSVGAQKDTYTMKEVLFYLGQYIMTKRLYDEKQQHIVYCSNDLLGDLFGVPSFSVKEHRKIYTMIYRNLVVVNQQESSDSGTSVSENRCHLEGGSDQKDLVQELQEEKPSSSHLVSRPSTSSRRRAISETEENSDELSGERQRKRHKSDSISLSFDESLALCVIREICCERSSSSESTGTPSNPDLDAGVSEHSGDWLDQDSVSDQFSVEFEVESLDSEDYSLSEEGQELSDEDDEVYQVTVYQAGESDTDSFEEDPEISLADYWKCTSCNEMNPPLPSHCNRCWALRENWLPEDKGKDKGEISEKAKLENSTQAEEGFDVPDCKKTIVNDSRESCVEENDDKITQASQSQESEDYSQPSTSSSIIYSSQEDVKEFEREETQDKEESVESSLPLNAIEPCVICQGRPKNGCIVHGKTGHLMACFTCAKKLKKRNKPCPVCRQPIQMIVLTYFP
Beta apoptosis: inhibitors of cytokine-induced beta cell apoptosis, primary screen, luminescence | actives 0.8% (n = 300,000) | protection from apoptosis, % (test concentration not listed) | AID 435005, 2010 | INS-1E cytokine-induced death, ATP luminescence, 48 h; percent of positive-control rescue, neutral wells zero;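 active = Every replicate reaches about 75%, or at least half do and their mean reaches it too, limit read from the data; inconclusive = At least half of replicates reach the limit but their mean does not; inactive = Under half of replicates reach the limit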;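 note: 0% = cytokine-treated negative control wells and 100% = positive control rescue; higher means more ATP so stronger rescue from cytokine killing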
Mdm2-MdmX conf: Mdm2-MdmX complex disruptors, retested hits, confirmation, luminescence, single concentration. actives 55% (n = 10,000). shares compounds with Mdm2-MdmX inh. Mdm2-MdmX binding, luminescent assay. inhibition, % at 8 µM. AID 489028, 2010; in the data active = inhibition above about 40%
Full FLuc ctr: full-length luciferase signal inhibition, confirmation, counter-screen for Mdm2/MdmX interaction inhibitor project, cell-based, single concentration, SaOS-2; shares compounds with Mdm2-MdmX inh; SaOS-2 full-length luciferase counterscreen, luminescence; inhibition, % at 8 µM; actives 77% (n = 6,200);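 active = mean inhibition at 8 µM reaching about 37%, which flags the compound as non-specific, limit read from the data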;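 note: p53-null SaOS-2 cells with luciferase driven by a doxycycline-inducible promoter; compound on cells about two nights before reading with doxycycline added after day one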
Numbers without * were called inactive; ? = inconclusive; . = no result given. This is a sample that favours compounds with a hit; in the whole collection about 5.7% have one here.

SMILES | CSC inhib | Calb FLC | SKKanGAS inh | T cruzi inh | Mdm2-MdmX inh | Beta apoptosis | Mdm2-MdmX conf | Full FLuc ctr
CNc1c(N)c(=O)oc2ccccc12 | -7.9 | -9.4 | -2.6 | -1.9 | 24.0 | . | . | .
COc1cc(C(=O)OCC(=O)c2cc(C)n(C)c2C)cc(NC(=O)c2ccco2)c1OC | -5.5 | ? | 5.7 | -4.8 | 74.4* | 17.7 | 5.5 | .
Cn1c(=O)[nH]c(=O)c2c1nc(N1CCN(CCO)CC1)n2Cc1ccccc1 | -13.4 | -2.9 | 1.0 | -5.9 | -12.0 | -7.9 | . | .
O=C(/C=C/c1ccccc1)/C=C/c1ccccc1 | ? | -3.5 | -7.7 | 0.9 | 95.4* | 19.4 | 21.9 | .
COc1cc(SC)ccc1C(=O)Nc1cccc(S(=O)(=O)NC2=NCCC2)c1 | -6.3 | . | . | . | 11.7 | -4.3 | . | .
Cc1cc(NC(=O)COC(=O)c2oc3c(ccc4ccccc43)c2C)no1 | -16.5 | 26.2 | -8.3 | -22.6 | 58.7* | 20.2 | 31.0 | 58.7*
COCCn1c(SCC(=O)Nc2cc(C)on2)nc2cc(Cl)ccc2c1=O | . | . | . | . | 64.1* | 2.3 | 5.7 | .
O=C(COC(=O)c1c2c(nc3ccccc13)/C(=C\c1cccs1)CCC2)Nc1ccccc1 | 101.2* | -6.5 | 19.1 | 74.1* | 52.1* | 3.3 | 11.2 | .
CCN1CCN(c2ccc(S(=O)(=O)N3CCOCC3)cc2NC(=O)C(C)Oc2cccc(Cl)c2)CC1 (configuration not stated) | -10.4 | -13.4 | 2.4 | 30.2 | 17.4 | 0.5 | . | .
COc1ccc(C2CC(c3cccc(Cl)c3)=NN2c2ccc(S(N)(=O)=O)cc2)cc1 (configuration not stated) | . | . | . | . | 67.7* | . | -2.6 | .
CCOC(=O)c1ccc(-c2ccc(C3Nc4ccccc4C(=O)N3O)o2)cc1 (configuration not stated) | -3.9 | 90.7* | 13.7 | 16.4 | 72.4* | 6.7 | 62.5* | 58.0*
O=C(NCc1cccc(OC(F)(F)F)c1)c1cccc2c1C(=O)c1ccc(-c3ccc(F)cc3OCc3ccccc3)cc1S2(=O)=O | . | . | . | . | -16.2 | 3.1 | . | .
O=C(Nc1ccncc1)Nc1cccc(F)c1 | -5.4 | ? | 0.5 | 38.2 | 34.5 | -7.7 | . | .
Cc1cc(C)cc(NC(=O)CSc2nc3nc(C)cc(C)n3n2)c1 | -5.8 | . | . | . | 9.3 | 0.0 | . | .
Cc1cccc(NC(=O)COC(=O)c2cccc3c2C(=O)c2ccccc2C3=O)c1C | 7.9 | 10.9 | 10.2 | 0.6 | 30.7 | 4.8 | . | .
O=C(Cn1nnc2ccccc21)Nc1ccccc1[N+](=O)[O-] | . | 0.1 | 0.7 | -13.7 | -6.1 | -0.3 | . | .
Cc1nn2c(NCCCN(C)C)c3c(nc2c1-c1ccccc1)CCCC3 | 33.0 | -1.2 | 4.5 | 49.5 | 39.4 | -4.3 | . | .
O=C(N/N=C/c1ccc[nH]1)c1ccc(COc2cccc3cccnc23)cc1 | 99.8* | -22.1 | 18.3 | 16.5 | 96.9* | 99.7* | 82.7* | 52.3*
Clc1ccccc1/C=C/c1nc(-c2ccccn2)no1 | 15.0 | -9.5 | -11.8 | 6.5 | 66.4* | 3.8 | 54.4* | 94.5*
CCCCNC(=O)CC(C(=O)N1CCc2ccccc21)n1ccnc1 (configuration not stated) | . | -2.7 | -2.5 | -6.8 | -21.7 | 0.3 | . | .
O=C(Nc1ccccn1)C1CCCN(c2ncnc3c2nc2n3CCCCC2)C1 (configuration not stated) | 38.8 | 7.4 | -2.1 | -9.7 | 12.0 | -2.8 | . | .
Cc1nc2c(C)cccc2cc1C(=O)N/N=C/c1ccc(N(C)C)cc1 | 64.2 | -13.8 | 0.1 | -18.6 | 50.1* | -6.1 | 49.4* | 57.2*
COc1ccc(Cl)cc1-c1nc(SCC(=O)N(C)C2CCS(=O)(=O)C2)n[nH]1 (configuration not stated) | -15.8 | . | . | . | 18.1 | -1.9 | . | .
O=[N+]([O-])c1ccc(OCn2cncn2)cc1 | -16.1 | -4.1 | -1.6 | -10.3 | -19.4 | -8.2 | . | .
CCOC(=O)c1sc(N/N=C/c2ccc(N(C)C)cc2)nc1C | -8.2 | 8.1 | 0.1 | 17.8 | -3.8 | -14.6 | . | .
SMILES | CSC inhib | Calb FLC | SKKanGAS inh | T cruzi inh | Mdm2-MdmX inh | Beta apoptosis | Mdm2-MdmX conf | Full FLuc ctr
O=C(NCc1ccccc1)c1cccc2c1C(=O)c1ccc(/C=C/c3ccccc3)cc1S2(=O)=O | . | . | . | . | 76.6* | 30.8 | 20.7 | .
CCCCCCC(CC(=O)NCc1cccnc1)CC(=O)NCc1cccnc1 | -15.9 | -4.5 | -0.4 | -13.5 | -5.9 | -1.1 | . | .
Cc1cccc(C)c1NC(=O)COC(=O)c1cccc2c1C(=O)c1ccccc1C2=O | 13.3 | 0.8 | 13.2 | 9.7 | 58.6* | 0.9 | 34.8 | 77.5*
COC(=O)c1cc(Cl)c(NC(=O)/C=C/c2ccc(Cl)cc2)cc1OC | 8.2 | -7.3 | 6.4 | -78.0 | 57.6* | 3.5 | -31.6 | .
CC(C)c1ccc(NC(=O)[C@H](Cc2c[nH]c3ccccc23)NC(=O)[C@@H]2Cc3ccccc3CN2)cc1 | -11.9 | 24.7 | 5.9 | 16.5 | 96.4* | -2.2 | 78.8* | 22.9
COc1ccc(/C=C2/Sc3ccc(C(=O)NCCN4CCCCCC4)cc3NC2=O)cc1 | -11.9 | -10.8 | 27.4 | 32.5 | 100.3* | . | 87.6* | 5.8
CCOc1cccc2sc(N(CCN(C)C)C(=O)/C=C/c3cccs3)nc12 | -0.2 | -8.1 | 14.3 | 12.9 | 65.5* | 17.0 | 25.8 | .
CN(C)C=Nc1ncc2c3ccccc3n(CCN(C)C)c2c1C#N | 6.6 | -4.9 | 5.1 | 25.8 | 60.3* | -3.7 | 61.5* | 21.8
COc1cc(OC)c2ccc(=O)oc2c1C(CCN1CCCC(C)C1)c1ccc2c(c1)OCO2 (configuration not stated) | 2.9 | -39.6 | -1.0 | 20.9 | 21.6 | 2.5 | . | .
O=C(Nc1cccc(F)c1)C1CCCN(C(=O)c2ccc(Cl)cc2)C1 (configuration not stated) | . | . | . | . | 5.4 | 0.6 | . | .
Cc1ccc(-c2nn(-c3ccc(F)cc3)cc2C(=O)N2CCN(C3CCS(=O)(=O)C3)CC2)cc1 (configuration not stated) | -10.3 | . | . | . | -19.4 | -8.3 | . | .
CC(C)c1ccc(C2C3=C(CC(C)(C)CC3=O)NC3=C2C(=O)c2ccccc23)cc1 (configuration not stated) | 36.4 | 14.0 | 24.3 | 57.8* | 73.4* | 13.2 | 25.7 | .
C=CS(=O)(=O)c1ccc(Oc2ccc(S(=O)(=O)C=C)cc2)cc1 | -9.8 | 15.1 | 1.0 | 50.6 | 99.7* | 106.3* | 99.7* | 0.7
